Results on eight compounds are retold here after ChEMBL document CHEMBL1133006, “Synthesis and evaluation of several new (2-chloroethyl)nitrosocarbamates as potential anticancer agents” (J Med Chem, 2000).

Values after ≈ are worked out from the molar mass of the structure shown. Some results are limits rather than exact numbers.

For test [1], the system named is NCI-H23. Nature of the test: In vitro cytotoxicity was evaluated against lung NCI-H23 cells. It is filed as functional, cell-based. Conditions: Homo sapiens. The essentials: (§1)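 Cells dispersed with trypsin/EDTA, suspended at 5 × 10⁴/mL and seeded in 96-well plates. Compounds dissolved in 100% DMSO, diluted in complete medium and added in 100-µL samples, eight replicate wells per concentration. Controls were mock, vehicle (DMSO in medium) and doxorubicin 200 µM. Incubation 72 h, read by XTT or neutral red uptake, IC₅₀ calculated in µM.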

The test system of test [2] is SK-MEL-28. The experiment in a line: In vitro cytotoxicity was evaluated against melanoma SK-MEL-28 cells; […]. The format is functional, cell-based. Conditions: Homo sapiens. A digest of the protocol:
as §1

Test [3] has as its system DLD-1 (Homo sapiens). Nature of the test: In vitro cytotoxicity was evaluated against colon DLD-1 cells.
Test [4] relates to SNB-7. Nature of the test: In vitro cytotoxicity was evaluated againstCNS SNB-7 cells. The settings on record: Homo sapiens. The format is functional, cell-based. The essentials:
as §1

In test [5] the test system is CAKI-1 (Homo sapiens). Nature of the test: In vitro cytotoxicity was evaluated against renal CAKI-1 cells; […].
The subject of test [6] is CAKI-1 (Homo sapiens). Nature of the test: In vitro cytotoxicity was evaluated against renal CAKI-1 cells; 2 x 10E1.
In test [7] the test system is SK-MEL-28 (Homo sapiens). Nature of the test: In vitro cytotoxicity was evaluated against melanoma SK-MEL-28 cells; 1 x 10e1; 1 x 10E1.
For test [8], the species on record is Mus sp. The experiment in a line: Difference in the median of times poststaging for tumors of the treated (T) groups to double in mass twice compared to the median of the control (C) group. The format is functional. A digest of the protocol:
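M5076 sarcoma, 5 × 10⁶ cells implanted sc in B6C3F₁ mice (implantation = day 0). Compound given ip on days 10-14 at optimal dosage (≤LD10). T-C is the difference in median time after staging for treated versus control tumors to double in mass twice, in days.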

The subject of test [9] is DLD-1 (Homo sapiens). The experiment in a line: In vitro cytotoxicity was evaluated against colon DLD-1 cells; 2 x 10E1.
In test [10] the test system is P388. The experiment in a line: Antitumor activity was measured by % increase in life span (ILS) of CD2F1 mice implanted with P388 murine leukemia cell at a dose of 25 mg/kg. It is filed as functional, Mus sp. Conditions: Mus musculus.
The test system of test [11] is Mus sp. Nature of the test: Antitumor activity against subcutaneously implanted M5076 murine sarcoma in B6C3F1 mice (5x10E6) at 12.5 mg/kg on day 10 to 14, expressed tumor-free surv/total; 0/5. Conditions: route subcutaneous. It is filed as functional. The essentials: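 B6C3F1 mice got 5 × 10⁶ M5076 sarcoma cells sc (implant day = day 0). Drug was given ip at 12.5 mg/kg/dose on days 10-14, 5 mice per group. Tumor-free survivors/total were recorded. T-C was the difference in median time after staging for tumors to double in mass twice, treated versus control.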

Test [12] relates to P388. Nature of the test: Antitumor activity against intraperitoneally implanted P388 murine leukemia in CD2F1 mice with 10E6 at 25 mg/kg on day 1, expressed tumor-free surv/total;0/5. It is filed as functional, Mus sp. Conditions: route intraperitoneal.
Test [13] relates to P388. Nature of the test: Antitumor activity measured by % increase in life span (ILS) of CD2F1 mice implanted with murine leukemia cells expressed as net log cell kill. It is filed as functional, Mus sp.
Test [14] has as its system SNB-7. The experiment in a line: In vitro cytotoxicity was evaluated againstCNS SNB-7 cells; 3 x 10E1. The format is functional, cell-based. Conditions: Homo sapiens. The essentials:
as §1

In test [15] the test system is SK-MEL-28 (Homo sapiens). The experiment in a line: In vitro cytotoxicity was evaluated against melanoma SK-MEL-28 cells; 3 x 10E1.
The subject of test [16] is DLD-1. Nature of the test: In vitro cytotoxicity was evaluated against colon DLD-1 cells; 4 x 10E1. The format is functional, cell-based. The settings on record: Homo sapiens. A digest of the protocol:
as §1

For test [17], the system named is CAKI-1 (Homo sapiens). The experiment in a line: In vitro cytotoxicity was evaluated against renal CAKI-1 cells.
The test system of test [18] is DLD-1 (Homo sapiens). The experiment in a line: In vitro cytotoxicity was evaluated against colon DLD-1 cells; 1 x 10E1.
Test [19] deals with CAKI-1 (Homo sapiens). The experiment in a line: In vitro cytotoxicity was evaluated against renal CAKI-1 cells; 3 x 10E1.
The test system of test [20] is NCI-H23. The experiment in a line: In vitro cytotoxicity was evaluated against lung NCI-H23 cells; 1 x 10E1. It is filed as functional, cell-based. Conditions: Homo sapiens. A digest of the protocol:
as §1

Test [21] relates to SK-MEL-28 (Homo sapiens). Nature of the test: In vitro cytotoxicity was evaluated against melanoma SK-MEL-28 cells; 2 x 10E1.
Test [22] has as its system NCI-H23. Nature of the test: In vitro cytotoxicity was evaluated against lung NCI-H23 cells; 3 x 10E1. The format is functional, cell-based. Conditions: Homo sapiens. The essentials: as §1
The test system of test [23] is DLD-1 (Homo sapiens). Nature of the test: In vitro cytotoxicity was evaluated against colon DLD-1 cells; 3 x 10E1.
Test [24] deals with SK-MEL-28 (Homo sapiens). The experiment in a line: In vitro cytotoxicity was evaluated against melanoma SK-MEL-28 cells.
In test [25] the test system is SK-MEL-28. The experiment in a line: In vitro cytotoxicity was evaluated against melanoma SK-MEL-28 cells; 1 x 10E1. The format is functional, cell-based. Conditions: Homo sapiens. The essentials: as §1
For test [26], the system named is SNB-7. Nature of the test: In vitro cytotoxicity was evaluated againstCNS SNB-7 cells; 1 x 10E1. It is filed as functional, cell-based. The settings on record: Homo sapiens. The essentials: as §1
Test [27] relates to CAKI-1. The experiment in a line: In vitro cytotoxicity was evaluated against renal CAKI-1 cells; 3 x 10E1. It is filed as functional, cell-based. Conditions: Homo sapiens. A digest of the protocol: as §1
Test [28] deals with DLD-1. Nature of the test: In vitro cytotoxicity was evaluated against colon DLD-1 cells; 2 x 10E1. Conditions: Homo sapiens. The format is functional, cell-based. The essentials:
as §1

The term IC50 denotes the concentration needed to halve the response being measured. Broadly, the ILS is the gain in survival time of treated over control animals, in per cent.

On to `O=NN(CCCl)C(=O)OCc1ccccc1[N+](=O)[O-]`, for which the IC50 in [1] came to 3 mg/L (≈ 10.4 µM); in test [2] it was 40 mg/L (≈ 139 µM); in test [3], 6 mg/L; in [4], 1 mg/L (≈ 3.48 µM); in test [5], 40 mg/L (≈ 139 µM).
For `CC(=O)Oc1ccc(COC(=O)N(CCCl)N=O)cc1`, the IC50 turned out to be 20 mg/L (≈ 66.5 µM) in test [6]; 10 mg/L (≈ 33.3 µM) in test [7]; 20 mg/L (≈ 66.5 µM) in test [9]; 6 mg/L (≈ 20 µM) in test [1]; 30 mg/L (≈ 99.8 µM) in test [14]. For the same compound, the T-C in test [8] stood at 3. In test [10], the ILS at 25 mg/kg turned out to be 4%. Besides, the Survivial / total in [11] and in [12] was 0 in each case. Further, the “Net log cell kill” value in [13] is -0.3.
As to `O=NN(CCCl)C(=O)Oc1cncnc1`, the IC50 in [15] amounted to 30 mg/L (≈ 130 µM); in test [16], 40 mg/L (≈ 173 µM); in test [17], 6 mg/L; in test [1], 2 mg/L (≈ 8.67 µM); in test [4] it was 6 mg/L (≈ 26 µM).
In the case of `CC(=O)Oc1ccccc1COC(=O)N(CCCl)N=O`, the IC50 in test [18] was 10 mg/L (≈ 33.3 µM); in test [19], 30 mg/L (≈ 99.8 µM); in test [4], 6 mg/L (≈ 20 µM); in [20], 10 mg/L; in test [21], 20 mg/L (≈ 66.5 µM).
For the compound `O=NN(CCCl)C(=O)Oc1cccnc1`, the IC50 in test [15], in [22], in test [19], in test [23] and in [14] was > 30 mg/L throughout.
As for `O=NN(CCCl)C(=O)OCc1ccc([N+](=O)[O-])cc1`, the IC50 in [24] worked out at 1 mg/L; in [17], 3 mg/L; in test [1] it was 1 mg/L (≈ 3.48 µM); in test [3] it was 5 mg/L; in [4], 1 mg/L (≈ 3.48 µM).
With `CC(=O)OCC1OC(OC(=O)N(CCCl)N=O)C(OC(C)=O)C(OC(C)=O)C1OC(C)=O` (stereo not given), the IC50 in test [25] was 10 mg/L (≈ 20.7 µM); in test [1], 3 mg/L (≈ 6.21 µM); in test [26] it was 10 mg/L; in test [27] it was > 30 mg/L; in [28], 20 mg/L (≈ 41.4 µM).
Take `Nc1ccn([C@@H]2O[C@H](CO)[C@@H](O)[C@@H]2O)c(=O)n1` [CYTARABINE]: the IC50 is 1 µM in test [24]; > 5 µM in test [17]; 1 µM in test [26] (read-out: IC50); > 5 µM in test [3]; 1 µM in [20] (read-out: IC50).
